# Experimental data published in ChEMBL document CHEMBL2086304, “Synthesis and in vitro antimycobacterial and isocitrate lyase inhibition properties of novel 2-methoxy-2'-hydroxybenzanilides, their thioxo analogues and benzoxazoles” (Eur J Med Chem, 2012).
# System: Mycobacterium tuberculosis
# Assay: Antimycobacterial activity against Mycobacterium tuberculosis 331/88 after 14 days by micromethod
# Type: functional
# Conditions: 331/88, 336 h
# Outline: (§1)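 Inocula: M. tuberculosis My 331/88 at 10^-3 dilution, M. avium My 330/88 at 10^-5, M. kansasii My 235/80 and clinical isolate 6509/96 at 10^-4. Compounds added in DMSO at 1000 down to 0.5 (twofold series). Read at 14 and 21 days, plus 7 days for M. kansasii. MIC taken as lowest concentration inhibiting growth.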
row,SMILES,MIC [µM]
1,COc1ccc(Cl)cc1C(=S)Nc1ccc(Cl)cc1O,16
2,COc1cc(Cl)ccc1C(=S)Nc1cc(Cl)ccc1O,62.5
3,COc1cc(Cl)ccc1C(=O)Nc1cc(Cl)ccc1O,125
4,COc1cc(Cl)ccc1C(=S)Nc1cc(Br)ccc1O,32
5,COc1cc(Cl)ccc1C(=O)Nc1cc(Br)ccc1O,125
6,COc1cc(Cl)ccc1C(=S)Nc1ccc(Br)cc1O,16

# System: Mycobacterium tuberculosis
# Assay: Antimycobacterial activity against Mycobacterium tuberculosis 331/88 after 21 days by micromethod
# Type: functional
# Conditions: 331/88, 504 h
# Outline: as §1
row,SMILES,MIC [µM]
1,COc1ccc(Cl)cc1C(=S)Nc1ccc(Cl)cc1O,32
2,COc1cc(Cl)ccc1C(=S)Nc1cc(Cl)ccc1O,62.5
3,COc1cc(Cl)ccc1C(=O)Nc1cc(Cl)ccc1O,125
4,COc1cc(Cl)ccc1C(=S)Nc1cc(Br)ccc1O,32
5,COc1cc(Cl)ccc1C(=O)Nc1cc(Br)ccc1O,125
6,COc1cc(Cl)ccc1C(=S)Nc1ccc(Br)cc1O,32

# System: Mycobacterium avium
# Assay: Antimycobacterial activity against isoniazid resistance Mycobacterium avium 330/88 after 14 days by micromethod
# Type: functional
# Conditions: 330/88, 336 h
# Outline: as §1
row,SMILES,MIC [µM]
1,COc1ccc(Cl)cc1C(=S)Nc1ccc(Cl)cc1O,32
2,COc1cc(Cl)ccc1C(=S)Nc1cc(Cl)ccc1O,32
3,COc1cc(Cl)ccc1C(=O)Nc1cc(Cl)ccc1O,125
4,COc1cc(Cl)ccc1C(=S)Nc1cc(Br)ccc1O,32
5,COc1cc(Cl)ccc1C(=O)Nc1cc(Br)ccc1O,62.5
6,COc1cc(Cl)ccc1C(=S)Nc1ccc(Br)cc1O,32

# System: Mycobacterium avium
# Assay: Antimycobacterial activity against isoniazid resistance Mycobacterium avium 330/88 after 21 days by micromethod
# Type: functional
# Conditions: 330/88, 504 h
# Outline: as §1
row,SMILES,MIC [µM]
1,COc1ccc(Cl)cc1C(=S)Nc1ccc(Cl)cc1O,62.5
2,COc1cc(Cl)ccc1C(=S)Nc1cc(Cl)ccc1O,32
3,COc1cc(Cl)ccc1C(=O)Nc1cc(Cl)ccc1O,125
4,COc1cc(Cl)ccc1C(=S)Nc1cc(Br)ccc1O,62.5
5,COc1cc(Cl)ccc1C(=O)Nc1cc(Br)ccc1O,62.5
6,COc1cc(Cl)ccc1C(=S)Nc1ccc(Br)cc1O,32

# System: Mycobacterium kansasii
# Assay: Antimycobacterial activity against Mycobacterium kansasii 6509/96 clinical isolate after 7 days by micromethod
# Type: functional
# Conditions: 6509/96, 168 h
# Outline: as §1
row,SMILES,MIC [µM]
1,COc1ccc(Cl)cc1C(=S)Nc1ccc(Cl)cc1O,32
2,COc1cc(Cl)ccc1C(=S)Nc1cc(Cl)ccc1O,32
3,COc1cc(Cl)ccc1C(=O)Nc1cc(Cl)ccc1O,16
4,COc1cc(Cl)ccc1C(=S)Nc1cc(Br)ccc1O,32
5,COc1cc(Cl)ccc1C(=O)Nc1cc(Br)ccc1O,62.5
6,COc1cc(Cl)ccc1C(=S)Nc1ccc(Br)cc1O,16

# System: Mycobacterium kansasii
# Assay: Antimycobacterial activity against isoniazid resistance Mycobacterium kansasii 225/80 after 7 days by micromethod
# Type: functional
# Conditions: 225/80, 168 h
row,SMILES,MIC [µM]
1,COc1ccc(Cl)cc1C(=S)Nc1ccc(Cl)cc1O,16
2,COc1cc(Cl)ccc1C(=S)Nc1cc(Cl)ccc1O,16
3,COc1cc(Cl)ccc1C(=O)Nc1cc(Cl)ccc1O,125
4,COc1cc(Cl)ccc1C(=S)Nc1cc(Br)ccc1O,16
5,COc1cc(Cl)ccc1C(=O)Nc1cc(Br)ccc1O,62.5
6,COc1cc(Cl)ccc1C(=S)Nc1ccc(Br)cc1O,16

# System: Mycobacterium kansasii
# Assay: Antimycobacterial activity against isoniazid resistance Mycobacterium kansasii 225/80 after 14 days by micromethod
# Type: functional
# Conditions: 225/80, 336 h
row,SMILES,MIC [µM]
1,COc1ccc(Cl)cc1C(=S)Nc1ccc(Cl)cc1O,32
2,COc1cc(Cl)ccc1C(=S)Nc1cc(Cl)ccc1O,62.5
3,COc1cc(Cl)ccc1C(=O)Nc1cc(Cl)ccc1O,125
4,COc1cc(Cl)ccc1C(=S)Nc1cc(Br)ccc1O,32
5,COc1cc(Cl)ccc1C(=O)Nc1cc(Br)ccc1O,62.5
6,COc1cc(Cl)ccc1C(=S)Nc1ccc(Br)cc1O,32

# System: Mycobacterium kansasii
# Assay: Antimycobacterial activity against isoniazid resistance Mycobacterium kansasii 225/80 after 21 days by micromethod
# Type: functional
# Conditions: 225/80, 504 h
row,SMILES,MIC [µM]
1,COc1ccc(Cl)cc1C(=S)Nc1ccc(Cl)cc1O,62.5
2,COc1cc(Cl)ccc1C(=S)Nc1cc(Cl)ccc1O,125
3,COc1cc(Cl)ccc1C(=O)Nc1cc(Cl)ccc1O,125
4,COc1cc(Cl)ccc1C(=S)Nc1cc(Br)ccc1O,62.5
5,COc1cc(Cl)ccc1C(=O)Nc1cc(Br)ccc1O,62.5
6,COc1cc(Cl)ccc1C(=S)Nc1ccc(Br)cc1O,62.5

# System: Mycobacterium kansasii
# Assay: Antimycobacterial activity against Mycobacterium kansasii 6509/96 clinical isolate after 14 days by micromethod
# Type: functional
# Conditions: 6509/96, 336 h
# Outline: as §1
row,SMILES,MIC [µM]
1,COc1ccc(Cl)cc1C(=S)Nc1ccc(Cl)cc1O,32
2,COc1cc(Cl)ccc1C(=S)Nc1cc(Cl)ccc1O,62.5
3,COc1cc(Cl)ccc1C(=O)Nc1cc(Cl)ccc1O,62.5
4,COc1cc(Cl)ccc1C(=S)Nc1cc(Br)ccc1O,32
5,COc1cc(Cl)ccc1C(=O)Nc1cc(Br)ccc1O,62.5
6,COc1cc(Cl)ccc1C(=S)Nc1ccc(Br)cc1O,32

# System: Mycobacterium kansasii
# Assay: Antimycobacterial activity against Mycobacterium kansasii 6509/96 clinical isolate after 21 days by micromethod
# Type: functional
# Conditions: 6509/96, 504 h
# Outline: as §1
row,SMILES,MIC [µM]
1,COc1ccc(Cl)cc1C(=S)Nc1ccc(Cl)cc1O,32
2,COc1cc(Cl)ccc1C(=S)Nc1cc(Cl)ccc1O,125
3,COc1cc(Cl)ccc1C(=O)Nc1cc(Cl)ccc1O,62.5
4,COc1cc(Cl)ccc1C(=S)Nc1cc(Br)ccc1O,62.5
5,COc1cc(Cl)ccc1C(=O)Nc1cc(Br)ccc1O,62.5
6,COc1cc(Cl)ccc1C(=S)Nc1ccc(Br)cc1O,32

# Biological target: T1, Isocitrate lyase (Mycobacterium tuberculosis) (UniProt P9WKK7)
# T1 sequence (whole entry): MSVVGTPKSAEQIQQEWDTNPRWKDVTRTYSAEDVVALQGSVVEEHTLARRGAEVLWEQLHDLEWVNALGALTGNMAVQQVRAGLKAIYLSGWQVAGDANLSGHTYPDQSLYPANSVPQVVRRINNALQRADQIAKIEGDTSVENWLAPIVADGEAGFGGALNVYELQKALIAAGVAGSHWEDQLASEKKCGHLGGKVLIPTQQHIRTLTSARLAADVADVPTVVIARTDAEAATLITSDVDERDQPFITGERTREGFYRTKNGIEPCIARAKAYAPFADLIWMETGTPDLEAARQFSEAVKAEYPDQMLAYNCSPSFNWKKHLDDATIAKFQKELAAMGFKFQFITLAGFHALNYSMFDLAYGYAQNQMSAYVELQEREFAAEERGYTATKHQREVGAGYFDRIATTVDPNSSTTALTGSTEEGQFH
# Assay: Inhibition of Mycobacterium tuberculosis H37Rv isocitrate lyase expressed in Escherichia coli HB101 at 10 umol/L
# Conditions: not given
# Outline: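 Isocitrate lyase assayed per Dixon–Kornberg in 96-well format. Buffer: 50 mmol/L KH2PO4, 4 mmol/L MgCl2, 4 mmol/L phenylhydrazine, 12 mmol/L cysteine, pH 7.0. Glyoxylate phenylhydrazone read at 324 nm. Compounds added in DMSO, with DMSO-alone inhibition subtracted.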
row,SMILES,inhibition [%]
1,COc1ccc(Cl)cc1C(=S)Nc1ccc(Cl)cc1O,0
2,COc1cc(Cl)ccc1C(=S)Nc1cc(Cl)ccc1O,9
3,COc1cc(Cl)ccc1C(=O)Nc1cc(Cl)ccc1O,0
4,COc1cc(Cl)ccc1C(=S)Nc1cc(Br)ccc1O,0
5,COc1cc(Cl)ccc1C(=O)Nc1cc(Br)ccc1O,0
6,COc1cc(Cl)ccc1C(=S)Nc1ccc(Br)cc1O,10

# System: HepG2
# Assay: Cytotoxicity against human HepG2 cells after 24 hrs by CellTiter-96 cell viability assay
# Type: functional, cell-based
# Conditions: HepG2, 24 h
# Outline: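 Hep G2 human hepatic cells (passage 12), 10,000 per well, grown 24 h at 37 °C, 5% CO2 in MEM with 1% glutamine, 10% FBS and 1% nonessential amino acids. Compounds in DMSO at eight increasing concentrations, quadruplicate, 24 h at 37 °C. Kit reagent added, 1.5 h at 37 °C, absorbance 490 nm. IC50 is the concentration reducing viability to 50% of control.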
row,SMILES,IC50 [µM]
1,COc1ccc(Cl)cc1C(=S)Nc1ccc(Cl)cc1O,4.45
2,COc1cc(Cl)ccc1C(=S)Nc1cc(Cl)ccc1O,8.49
3,COc1cc(Cl)ccc1C(=O)Nc1cc(Cl)ccc1O,87
4,COc1cc(Cl)ccc1C(=S)Nc1cc(Br)ccc1O,6.53
5,COc1cc(Cl)ccc1C(=O)Nc1cc(Br)ccc1O,5.63
6,COc1cc(Cl)ccc1C(=S)Nc1ccc(Br)cc1O,3.88

# System: not listed separately
# Assay: Selectivity index, ratio of IC50 for human HepG2 cells to MIC for Mycobacterium tuberculosis 331/88 after 14 days
# Type: functional
# Conditions: not given
# Outline: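 Cytotoxicity in Hep G2 cells (passage 12), 10,000 cells/well, in MEM with 10% FBS, 1% glutamine and 1% nonessential amino acids. Cells preincubated 24 h, 37 °C, 5% CO2. Compounds in DMSO at eight concentrations in quadruplicate, 24 h. MTS-type reagent added for 1.5 h, A490 read, IC50 taken at 50% viability. SI = this IC50 over the 14-day M. tuberculosis MIC.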
row,SMILES,Selectivity Index
1,COc1ccc(Cl)cc1C(=S)Nc1ccc(Cl)cc1O,0.28
2,COc1cc(Cl)ccc1C(=S)Nc1cc(Cl)ccc1O,0.14
3,COc1cc(Cl)ccc1C(=O)Nc1cc(Cl)ccc1O,0.7
4,COc1cc(Cl)ccc1C(=S)Nc1cc(Br)ccc1O,0.2
5,COc1cc(Cl)ccc1C(=O)Nc1cc(Br)ccc1O,0.05
6,COc1cc(Cl)ccc1C(=S)Nc1ccc(Br)cc1O,0.24
